Assay results from ChEMBL document CHEMBL4732031, “Novel fluorinated ring-fused chlorins as promising PDT agents against melanoma and esophagus cancer” (RSC Med Chem, 2021).
pIC50: −log10 of the molar value.

Legend:
[1] = system: A-375; test: Photocytotoxicity against human A375 cells assessed as cell viability after 24 hrs in presence of light irradiation by MTT assay; assay type: functional, cell-based; conditions: A-375, light or radiation study
In short: (§1)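 A375 (DMEM) or OE19 (RPMI 1640) cells were plated overnight and given sensitizer at 1 nM–10 μM, diluted from a 1 mg/mL DMSO stock, with a 1% DMSO vehicle control. After 24 h dark incubation at 37 °C, cells were PBS-washed and refed.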

[2] = system: OE19; test: Photocytotoxicity against human OE19 cells assessed as cell viability after 24 hrs in presence of light irradiation by MTT assay; assay type: functional, cell-based; conditions: OE19, light or radiation study; in short: as §1
[3] = system: A-375; test: Cytotoxicity against human A375 cells assessed as cell viability measured after 24 hrs by MTT assay; assay type: cell-based; conditions: A-375, 24 h
In short: (§2)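 Dark control run in A375 (DMEM) or OE19 (RPMI 1640) cells, plated overnight. Sensitizers were diluted from a 1 mg/mL DMSO stock and given at 1 nM–10 μM, with a 1% DMSO vehicle control. Cells were incubated 24 h at 37 °C in the dark, PBS-washed, refed and not irradiated. Read-out was MTT (0.5 mg/mL, 4 h) with formazan dissolved in HCl/isopropanol, as % of vehicle; IC50 taken from dose–response curves.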

[4] = system: OE19; test: Cytotoxicity against human OE19 cells assessed as cell viability measured after 24 hrs by MTT assay; assay type: cell-based; conditions: OE19, 24 h; in short: as §2
[5] = Drug uptake in human A375 cells at 500 nM incubated for 24 hrs by fluorescence emission spectroscopic analysis; assay type: ADME, cell-based; conditions: a-375, 24 h, 0.5 µM
In short: (§3)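 Cells (5 × 10^5) were exposed to 500 nM sensitizer for 24 h in the dark, then PBS-washed, disrupted in DMSO, scraped and centrifuged. Supernatant fluorescence was read with excitation at 405 and 420 nm. Intracellular concentration was calculated from a calibration curve of each sensitizer in DMSO; mean ± SE.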

[6] = Drug uptake in human OE19 cells at 500 nM incubated for 24 hrs by fluorescence emission spectroscopic analysis; assay type: ADME, cell-based; conditions: oe19, 24 h, 0.5 µM; in short: as §3

Row | Drug uptake [5] [nM] | Drug uptake [6] [nM] | Compound | pIC50 [1] | pIC50 [2] | pIC50 [3] | pIC50 [4]
1 |  |  | COC(=O)c1nn2c(c1C(=O)OC)CC1c3nc(c(-c4c(F)c(F)c(F)c(F)c4F)c4ccc([nH]4)c(-c4c(F)c(F)c(F)c(F)c4F)c4nc(c(-c5c(F)c(F)c(F)c(F)c5F)c5ccc([nH]5)c3-c3c(F)c(F)c(F)c(F)c3F)C=C4)C1C2 (stereo not given) | 5.18 | 5.25 | < 5.00 | < 5.00
2 | 148 |  | COC(=O)c1nn2c(c1C(=O)OC)CC1c3nc(c(-c4c(F)c(F)c(NCCOCCO)c(F)c4F)c4ccc([nH]4)c(-c4c(F)c(F)c(NCCOCCO)c(F)c4F)c4nc(c(-c5c(F)c(F)c(NCCOCCO)c(F)c5F)c5ccc([nH]5)c3-c3c(F)c(F)c(NCCOCCO)c(F)c3F)C=C4)C1C2 (stereo not given) | 6.04 | 6.98 | < 5.00 | < 5.00
3 | 128 |  | OCc1nn2c(c1CO)CC1c3nc(c(-c4c(F)c(F)cc(F)c4F)c4ccc([nH]4)c(-c4c(F)c(F)cc(F)c4F)c4nc(c(-c5c(F)c(F)cc(F)c5F)c5ccc([nH]5)c3-c3c(F)c(F)cc(F)c3F)C=C4)C1C2 (stereo not given) | 7.14 | 7.25 | < 5.00 | < 5.00
4 | 254 | 202 | OCCOCCNc1c(F)c(F)c(-c2c3nc(c(-c4c(F)c(F)c(NCCOCCO)c(F)c4F)c4ccc([nH]4)c(-c4c(F)c(F)c(NCCOCCO)c(F)c4F)c4nc(c(-c5c(F)c(F)c(NCCOCCO)c(F)c5F)c5ccc2[nH]5)C2Cc5c(CO)c(CO)nn5CC42)C=C3)c(F)c1F (stereo not given) | 7.89 | 7.57 | < 5.00 | < 5.00
